Test results: ChEMBL document CHEMBL4229530, “5-Adamantan thiadiazole-based thiazolidinones as antimicrobial agents. Design, synthesis, molecular docking and evaluation” (2018)
Values after ≈ are worked out from the molar mass of the structure shown.

What was measured:
Penicillium ochrochloron = assay: Antifungal activity against Penicillium ochrochloron ATCC 9112 after 72 hrs by serial dilution assay; assay type: functional; conditions: ATCC 9112, 72 h
How it was run: (§1)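 Modified microdilution: fungal spores washed off malt agar with sterile 0.85% saline plus 0.1% Tween 80, adjusted to about 1.0×10^5 per 100 µL well. Compounds in 5% DMSO (0.001-1.0 mg/ml) in malt broth; 72 h at 28°C on rotary shaker (160 rpm). MIC is lowest concentration without visible growth under binocular microscope. Bifonazole and ketoconazole controls (1-3500 µg/mL); three independent experiments in duplicate.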

Talaromyces funiculosus = assay: Antifungal activity against Penicillium funiculosum ATCC 36839 after 72 hrs by serial dilution assay; assay type: functional; conditions: ATCC 36839, 72 h; how it was run: as §1
Escherichia coli [1] = assay: Antibacterial activity against drug-resistant Escherichia coli after 24 hrs by INT dye based microdilution assay; assay type: functional
How it was run: (§2)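 Broth microdilution in tryptic soy broth. Overnight culture adjusted to 1×10^5 CFU/mL, giving 1.0×10^4 CFU per well. Compounds dissolved in 5% DMSO and tested at 0.001-1.0 mg/ml. Plates incubated 24 h at 37°C. INT (0.2 mg/mL) then added, with 30 min at 37°C. Duplicate, repeated three times.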

Trichoderma viride = assay: Antifungal activity against Trichoderma viride IAM 5061 after 72 hrs by serial dilution assay; assay type: functional; conditions: IAM 5061, 72 h; how it was run: as §1
Aspergillus versicolor = assay: Antifungal activity against Aspergillus versicolor ATCC 11730 after 72 hrs by serial dilution assay; assay type: functional; conditions: ATCC 11730, 72 h; how it was run: as §1
Aspergillus ochraceus = assay: Antifungal activity against Aspergillus ochraceus ATCC 12066 after 72 hrs by serial dilution assay; assay type: functional; conditions: ATCC 12066, 72 h; how it was run: as §1
Listeria monocytogenes = assay: Antibacterial activity against Listeria monocytogenes NCTC 7973 after 24 hrs by INT dye based microdilution assay; assay type: functional; conditions: NCTC 7973, 24 h
How it was run: (§3)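 Broth microdilution in tryptic soy broth: overnight bacterial culture adjusted to 1×10^5 CFU/mL, 1.0×10^4 CFU per well; compounds dissolved in 5% DMSO, tested at 0.001-1.0 mg/ml; 24 h at 37°C. Streptomycin and ampicillin as positive controls, 5% DMSO as negative control; duplicate, repeated three times.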

Aspergillus fumigatus = assay: Antifungal activity against Aspergillus fumigatus isolate 1022 after 72 hrs by serial dilution assay; assay type: functional; conditions: isolate 1022, 72 h; how it was run: as §1
Aspergillus niger = assay: Antifungal activity against Aspergillus niger ATCC 6275 after 72 hrs by serial dilution assay; assay type: functional; conditions: ATCC 6275, 72 h; how it was run: as §1
Staphylococcus aureus [2] = assay: Antibacterial activity against methicillin-resistant Staphylococcus aureus after 24 hrs by INT dye based microdilution assay; assay type: functional; how it was run: as §2
Enterobacter cloacae = assay: Antibacterial activity against Enterobacter cloacae after 24 hrs by INT dye based microdilution assay; assay type: functional; how it was run: as §3
Staphylococcus aureus [3] = assay: Antibacterial activity against Staphylococcus aureus ATCC 6538 after 24 hrs by INT dye based microdilution assay; assay type: functional; conditions: ATCC 6538, 24 h; how it was run: as §3
Bacillus cereus = assay: Antibacterial activity against Bacillus cereus after 24 hrs by INT dye based microdilution assay; assay type: functional; how it was run: as §3
Pseudomonas aeruginosa [4] = assay: Antibacterial activity against drug-resistant Pseudomonas aeruginosa after 24 hrs by INT dye based microdilution assay; assay type: functional; how it was run: as §2
Pseudomonas aeruginosa [5] = assay: Antibacterial activity against Pseudomonas aeruginosa ATCC 27853 after 24 hrs by INT dye based microdilution assay; assay type: functional; conditions: ATCC 27853, 24 h; how it was run: as §3
Escherichia coli [6] = assay: Antibacterial activity against Escherichia coli ATCC 35210 after 24 hrs by INT dye based microdilution assay; assay type: functional; conditions: ATCC 35210, 24 h; how it was run: as §3
Micrococcus flavus = assay: Antibacterial activity against Micrococcus flavus ATCC 10240 after 24 hrs by INT dye based microdilution assay; assay type: functional; conditions: ATCC 10240, 24 h; how it was run: as §3
Penicillium verrucosum = assay: Antifungal activity against Penicillium cyclopium var verucosum after 72 hrs by serial dilution assay; assay type: functional; how it was run: as §1
Salmonella typhimurium = assay: Antibacterial activity against Salmonella typhimurium ATCC 13311 after 24 hrs by INT dye based microdilution assay; assay type: functional, Salmonella enterica subsp. enterica serovar Typhimurium; conditions: Salmonella enterica, ATCC 13311, 24 h; how it was run: as §3

SMILES	MIC (Penicillium ochrochloron)	MIC (Talaromyces funiculosus)	MIC (Escherichia coli [1])	MIC (Trichoderma viride)	MIC (Aspergillus versicolor)	MIC (Aspergillus ochraceus)	MIC (Listeria monocytogenes)	MIC (Aspergillus fumigatus)	MIC (Aspergillus niger)	MIC (Staphylococcus aureus [2])	MIC (Enterobacter cloacae)	MIC (Staphylococcus aureus [3])	MIC (Bacillus cereus)	MIC (Pseudomonas aeruginosa [4])	MIC (Pseudomonas aeruginosa [5])	MIC (Escherichia coli [6])	MIC (Micrococcus flavus)	MIC (Penicillium verrucosum)	MIC (Salmonella typhimurium)
O=C1N/C(=N\c2nnc(C34CC5CC(CC(C5)C3)C4)s2)S/C1=C/c1ccc([N+](=O)[O-])cc1	8 µM (≈ 3.74 µg/mL)	12.3 µM (≈ 5.75 µg/mL)	0.006 µM (≈ 0.00281 µg/mL)	6 µM (≈ 2.81 µg/mL)	8 µM (≈ 3.74 µg/mL)	12.3 µM (≈ 5.75 µg/mL)	33 µM (≈ 15.4 µg/mL)	8 µM (≈ 3.74 µg/mL)	16.5 µM (≈ 7.72 µg/mL)	0.008 µM (≈ 0.00374 µg/mL)	18 µM (≈ 8.42 µg/mL)	0.0165 µM (≈ 0.00772 µg/mL)	16.5 µM (≈ 7.72 µg/mL)	8 µM (≈ 3.74 µg/mL)	22 µM (≈ 10.3 µg/mL)	0.022 µM (≈ 0.0103 µg/mL)	22 µM (≈ 10.3 µg/mL)	0.0165 µM (≈ 0.00772 µg/mL)	16.5 µM (≈ 7.72 µg/mL)
O=C1N/C(=N\c2nnc(C34CC5CC(CC(C5)C3)C4)s2)S/C1=C/c1c(F)cccc1F	393 µM (≈ 180 µg/mL)	393 µM (≈ 180 µg/mL)	0.393 µM (≈ 0.18 µg/mL)	393 µM (≈ 180 µg/mL)	393 µM (≈ 180 µg/mL)	393 µM (≈ 180 µg/mL)	21.8 µM (≈ 10 µg/mL)	393 µM (≈ 180 µg/mL)	393 µM (≈ 180 µg/mL)	0.393 µM (≈ 0.18 µg/mL)	21.8 µM (≈ 10 µg/mL)	0.0436 µM (≈ 0.02 µg/mL)	43.6 µM (≈ 20 µg/mL)	393 µM (≈ 180 µg/mL)	43.6 µM (≈ 20 µg/mL)	0.0436 µM (≈ 0.02 µg/mL)	43.6 µM (≈ 20 µg/mL)	0.393 µM (≈ 0.18 µg/mL)	43.6 µM (≈ 20 µg/mL)
CN(C)c1ccc(/C=C2/S/C(=N/c3nnc(C45CC6CC(CC(C6)C4)C5)s3)NC2=O)cc1	150 µM (≈ 69.8 µg/mL)	150 µM (≈ 69.8 µg/mL)	0.0751 µM (≈ 0.035 µg/mL)	301 µM (≈ 140 µg/mL)	150 µM (≈ 69.8 µg/mL)	150 µM (≈ 69.8 µg/mL)	69.5 µM (≈ 32.4 µg/mL)	301 µM (≈ 140 µg/mL)	150 µM (≈ 69.8 µg/mL)	0.15 µM (≈ 0.0701 µg/mL)	139 µM (≈ 64.8 µg/mL)	0.139 µM (≈ 0.0648 µg/mL)	139 µM (≈ 64.8 µg/mL)	150 µM (≈ 70.1 µg/mL)	69.5 µM (≈ 32.4 µg/mL)	0.139 µM (≈ 0.0648 µg/mL)	139 µM (≈ 64.8 µg/mL)	0.301 µM (≈ 0.14 µg/mL)	69.5 µM (≈ 32.4 µg/mL)
O=C1N/C(=N\c2nnc(C34CC5CC(CC(C5)C3)C4)s2)S/C1=C/c1ccc(Cl)cc1Cl	163 µM (≈ 80.1 µg/mL)	163 µM (≈ 80.1 µg/mL)	0.0203 µM (≈ 0.00998 µg/mL)	81.4 µM (≈ 40 µg/mL)	163 µM (≈ 80.1 µg/mL)	81.4 µM (≈ 40 µg/mL)	163 µM (≈ 80.1 µg/mL)	81.4 µM (≈ 40 µg/mL)	81.4 µM (≈ 40 µg/mL)	0.0814 µM (≈ 0.04 µg/mL)	163 µM (≈ 80.1 µg/mL)	0.0203 µM (≈ 0.00998 µg/mL)	163 µM (≈ 80.1 µg/mL)	163 µM (≈ 80 µg/mL)	163 µM (≈ 80.1 µg/mL)	0.163 µM (≈ 0.0801 µg/mL)	163 µM (≈ 80.1 µg/mL)	0.0814 µM (≈ 0.04 µg/mL)	81.5 µM (≈ 40.1 µg/mL)
O=C1N/C(=N\c2nnc(C34CC5CC(CC(C5)C3)C4)s2)S/C1=C/c1cccc(Cl)c1Cl	163 µM (≈ 80.1 µg/mL)	326 µM (≈ 160 µg/mL)	0.183 µM (≈ 0.09 µg/mL)	163 µM (≈ 80.1 µg/mL)	163 µM (≈ 80.1 µg/mL)	163 µM (≈ 80.1 µg/mL)	244 µM (≈ 120 µg/mL)	163 µM (≈ 80.1 µg/mL)	163 µM (≈ 80.1 µg/mL)	0.183 µM (≈ 0.09 µg/mL)	244 µM (≈ 120 µg/mL)	0.244 µM (≈ 0.12 µg/mL)	244 µM (≈ 120 µg/mL)	183 µM (≈ 90 µg/mL)	122 µM (≈ 60 µg/mL)	0.244 µM (≈ 0.12 µg/mL)	244 µM (≈ 120 µg/mL)	0.163 µM (≈ 0.0801 µg/mL)	122 µM (≈ 60 µg/mL)
O=C1N/C(=N\c2nnc(C34CC5CC(CC(C5)C3)C4)s2)S/C1=C/c1c(Cl)cccc1Cl	61 µM (≈ 30 µg/mL)	61 µM (≈ 30 µg/mL)	0.0305 µM (≈ 0.015 µg/mL)	122 µM (≈ 60 µg/mL)	61 µM (≈ 30 µg/mL)	92 µM (≈ 45.2 µg/mL)	21.4 µM (≈ 10.5 µg/mL)	61 µM (≈ 30 µg/mL)	61 µM (≈ 30 µg/mL)	0.0611 µM (≈ 0.03 µg/mL)	21.4 µM (≈ 10.5 µg/mL)	0.0407 µM (≈ 0.02 µg/mL)	40.7 µM (≈ 20 µg/mL)	61.1 µM (≈ 30 µg/mL)	40.7 µM (≈ 20 µg/mL)	0.0407 µM (≈ 0.02 µg/mL)	40.7 µM (≈ 20 µg/mL)	0.122 µM (≈ 0.06 µg/mL)	40.7 µM (≈ 20 µg/mL)
O=C1N/C(=N\c2nnc(C34CC5CC(CC(C5)C3)C4)s2)S/C1=C/c1ccc(F)cc1	90.9 µM (≈ 40 µg/mL)	90.9 µM (≈ 40 µg/mL)	0.295 µM (≈ 0.13 µg/mL)	182 µM (≈ 80.2 µg/mL)	90.9 µM (≈ 40 µg/mL)	90.9 µM (≈ 40 µg/mL)	295 µM (≈ 130 µg/mL)	90.9 µM (≈ 40 µg/mL)	182 µM (≈ 80.2 µg/mL)	0.295 µM (≈ 0.13 µg/mL)	148 µM (≈ 65 µg/mL)	0.147 µM (≈ 0.065 µg/mL)	295 µM (≈ 130 µg/mL)	295 µM (≈ 130 µg/mL)	295 µM (≈ 130 µg/mL)	0.295 µM (≈ 0.13 µg/mL)	295 µM (≈ 130 µg/mL)	0.182 µM (≈ 0.0801 µg/mL)	295 µM (≈ 130 µg/mL)
CC1(C)S[C@@H]2[C@H](NC(=O)[C@H](N)c3ccccc3)C(=O)N2[C@H]1C(=O)O [AMPICILLIN]	–	–	1.24 µM (≈ 0.433 µg/mL)	–	–	–	372 µM (≈ 130 µg/mL)	–	–	–	248 µM (≈ 86.7 µg/mL)	0.248 µM (≈ 0.0867 µg/mL)	248 µM (≈ 86.7 µg/mL)	1240 µM (≈ 433 µg/mL)	744 µM (≈ 260 µg/mL)	0.372 µM (≈ 0.13 µg/mL)	248 µM (≈ 86.7 µg/mL)	–	248 µM (≈ 86.7 µg/mL)
CN[C@@H]1[C@H](O[C@H]2[C@H](O[C@H]3[C@H](O)[C@@H](O)[C@H](N=C(N)N)[C@@H](O)[C@@H]3N=C(N)N)O[C@@H](C)[C@]2(O)C=O)O[C@@H](CO)[C@H](O)[C@H]1O [STREPTOMYCIN]	–	–	0.258 µM (≈ 0.15 µg/mL)	–	–	–	258 µM (≈ 150 µg/mL)	–	–	0.258 µM (≈ 0.15 µg/mL)	43 µM (≈ 25 µg/mL)	0.172 µM (≈ 0.1 µg/mL)	43 µM (≈ 25 µg/mL)	129 µM (≈ 75 µg/mL)	172 µM (≈ 100 µg/mL)	0.172 µM (≈ 0.1 µg/mL)	86 µM (≈ 50 µg/mL)	–	172 µM (≈ 100 µg/mL)
